Test [1] is filed under the species Rattus norvegicus. The test is described as follows: Effect on the potentiation of muscimol-stimulated 36Cl- uptake in rat brain synaptoneurosomes. In kind it is functional. The method, boiled down:
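Cerebral cortex synaptoneurosomes from adult male Sprague-Dawley rats (180-200 g), homogenized in Tris-Hepes buffer pH 7.4 with salts and glucose, filtered and washed. Tubes held 1 mg protein. Steroid plus 3 μM muscimol preincubated 10 min at 30 °C, then 0.5 µCi 36Cl- added. Uptake stopped after 5 s with ice-cold picrotoxin buffer and filtered. Counted by scintillation, in quadruplicate; increase measured over muscimol alone.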

Test [2] is filed under the species Rattus norvegicus. The test is described as follows: Percent of total tritium in extracts of rat brain. In kind it is functional. The procedure, abridged: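 Groups of four adult male Sprague-Dawley rats (240-260 g) received 100 μCi 3H-steroid in ethanol-saline by tail vein and were killed after 20 min. Brain was homogenized in chloroform/methanol (2:1) and the extract separated by HPLC (75% aqueous methanol) alongside unlabeled internal standards read at 280 nm. Fraction radioactivity was expressed as % of total brain tritium; means ± SE.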

The test system of test [3] is Rattus norvegicus. The test can be described thus: The recovery of radioactivity 20 min after administration of [3H]- labeled steroids to rat brain. In kind it is functional, organism-based. The method, boiled down: (§1)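 Adult male Sprague-Dawley rats (240-260 g), four per group, were given 100 μCi tritiated steroid by tail vein in ethanol-saline. Blood and brain were collected 20 min later and aliquots counted for radioactivity (dpm/mL plasma, dpm/g brain). The brain/plasma ratio was also taken; means ± SE.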

The subject of test [4] is Rattus norvegicus. The test can be described thus: The recovery of radioactivity 20 min after administration of [3H]- labeled steroids to rat plasma. In kind it is functional, organism-based. The method, boiled down:
as §1

Take `CC(=O)O[C@@H]1CC[C@@]2(C)[C@@H](CC[C@@H]3[C@@H]2CC[C@]2(C)[C@@H](C(=O)CO)CC[C@@H]32)C1`: in test [1], the Potentiation worked out at 0.48 nM/mg.

In the case of `C[C@]12CC[C@@H](O)C[C@H]1CC[C@@H]1[C@@H]2CC[C@]2(C)[C@@H](C(=O)CO)CC[C@@H]12`, the Potentiation in test [1] worked out at 7.7 nM/mg.

As for `CC(=O)[C@H]1CC[C@H]2[C@@H]3CCC4=C[C@H](O)CC[C@]4(C)[C@H]3CC[C@]12C`, in test [1], the Potentiation is 10.4 nM/mg.

Take `CC(=O)[C@H]1CC[C@H]2[C@@H]3CC[C@H]4C[C@H](O)CC[C@]4(C)[C@H]3[C@H](O)C[C@]12C`: the Potentiation in test [1] was 0.7 nM/mg.

Regarding `CC(=O)[C@@H]1CC[C@H]2[C@@H]3CC[C@H]4C[C@H](O)CC[C@]4(C)[C@H]3CC[C@]12C`, in test [1], the Potentiation was found to be 1.12 nM/mg.

As to `CC1([C@H]2CC[C@H]3[C@@H]4CC[C@@H]5C[C@H](O)CC[C@]5(C)[C@H]4CC[C@]23C)OCCO1`, the Potentiation in test [1] was -0.96 nM/mg.

Regarding `C[C@]12CC[C@@H](O)C[C@@H]1CC[C@@H]1[C@@H]2CC[C@]2(C)C(=O)CC[C@@H]12` [ANDROSTERONE], the Potentiation in test [1] is 7 nM/mg.

Take `COC(=O)[C@H]1CC[C@H]2[C@@H]3CC[C@H]4C[C@H](O)CC[C@]4(C)[C@H]3CC[C@]12C`: in test [1], the Potentiation came out at 3.6 nM/mg.

For `CC(=O)[C@H]1CCC2C3CCC4=C[C@@H](O)CC[C@]4(C)C3CC[C@@]21C` (some centres undefined), in test [1], the Potentiation amounted to 1.43 nM/mg.

Regarding `CC(=O)OCC(=O)[C@H]1CC[C@H]2[C@@H]3CC[C@H]4C[C@H](OC(C)=O)CC[C@]4(C)[C@H]3CC[C@]12C`, in test [1], the Potentiation amounted to 1.37 nM/mg.

With `CC(=O)OCC(=O)[C@H]1CC[C@H]2[C@@H]3CC[C@H]4C[C@H](O)CC[C@]4(C)[C@H]3CC[C@]12C`, the Potentiation in test [1] came to 12.2 nM/mg.

Turning to `CC(=O)OCC(=O)[C@H]1CC[C@H]2[C@@H]3CC[C@@H]4C[C@H](O)CC[C@]4(C)[C@H]3CC[C@]12C`, the Potentiation in test [1] was found to be 10.3 nM/mg.

On to `C[C@H](O)[C@H]1CC[C@H]2[C@@H]3CC[C@H]4C[C@H](O)CC[C@]4(C)[C@H]3CC[C@]12C`, for which the Potentiation in test [1] amounted to 1.97 nM/mg.

Consider `CC(=O)C1CC[C@H]2[C@@H]3CC[C@H]4C/C(=N\O)CCC4(C)[C@H]3CCC12C` (some centres undefined), for which, in test [1], the Potentiation is -3.26 nM/mg.

Turning to `CC(=O)O[C@@H]1CC[C@@]2(C)[C@@H](CC[C@@H]3[C@@H]2CC[C@]2(C)[C@@H](C(C)=O)CC[C@@H]32)C1`, in test [1], the Potentiation was found to be 2.57 nM/mg.

For `C[C@]12CC[C@@H](O)C[C@@H]1CC[C@@H]1[C@@H]2CC[C@]2(C)/C(=N\O)CC[C@@H]12`, the Potentiation in test [1] was -1.91 nM/mg.

As for `C[C@]12CCC(=O)C[C@@H]1CC[C@@H]1[C@@H]2CC[C@]2(C)C(C(=O)CO)CC[C@@H]12` (some centres undefined), in test [1], the Potentiation is -1.95 nM/mg. The Total tritium in test [2] worked out at 46.1%.

Take `C[C@]12CC[C@@H](O)C[C@@H]1CC[C@@H]1[C@@H]2CC[C@]2(C)[C@@H](C(=O)COS(C)(=O)=O)CC[C@@H]12`: the Potentiation in test [1] amounted to 7.9 nM/mg.

As to `C[C@]12CC[C@@H](O)C[C@@H]1CC[C@@H]1[C@@H]2CC[C@]2(C)[C@@H](C#N)CC[C@@H]12`, in test [1], the Potentiation is 13 nM/mg.

Regarding `CC(=O)[C@H]1CC[C@H]2[C@@H]3CCC4=CC(=O)CC[C@]4(C)[C@H]3CC[C@]12C` [PROGESTERONE], the Potentiation in test [1] was -1.8 nM/mg.

In the case of `C[C@]12CC[C@@H](O)C[C@@H]1CC[C@@H]1[C@@H]2CC[C@]2(C)[C@H](C#N)CC[C@@H]12`, in test [1], the Potentiation is -2.1 nM/mg.

As for `CC(=O)[C@H]1CC[C@H]2[C@@H]3CC[C@@H]4C[C@H](O)CC[C@]4(C)[C@H]3[C@H](O)C[C@]12C`, in test [1], the Potentiation came to 0.98 nM/mg.

Take `CC1([C@H]2CC[C@H]3[C@@H]4CC[C@H]5C[C@H](O)CC[C@]5(C)[C@H]4CC[C@]23C)OCCO1`: the Potentiation in test [1] stood at 0.16 nM/mg.

On to `CC(=O)OCC(=O)[C@H]1CCC2C3CC[C@H]4C[C@H](O)CC[C@]4(C)C3=CC[C@@]21C` (some centres undefined), for which, in test [1], the Potentiation worked out at 0.34 nM/mg.

For the compound `C[C@]12CC[C@@H](O)C[C@@H]1CC[C@@H]1[C@@H]2CC[C@]2(C)[C@@H](C(=O)CO)CC[C@@H]12`, the Potentiation in test [1] was 13.1 nM/mg. The same compound came in with a Total tritium in test [2] of 48.1%. Further, the Recovery in test [3] amounted to 212000 dpm ml-1; in test [4], 316000 dpm ml-1.

For `C[C@]12CC[C@@H](O)C[C@H]1CC[C@@H]1[C@@H]2CC[C@]2(C)C(=O)CC[C@@H]12` [ETIOCHOLANOLONE], the Potentiation in test [1] was determined as 4.9 nM/mg.

Take `C[C@]12CC=C3C(CC[C@H]4C[C@H](O)CC[C@]34C)C1CC[C@@H]2C(=O)CO` (some centres undefined): in test [1], the Potentiation amounted to 1.4 nM/mg.

`CC(=O)[C@H]1CCC2C3CC[C@H]4C[C@H](O)CC[C@]4(C)C3=CC[C@@]21C` (some centres undefined): the Potentiation in test [1] was 1.23 nM/mg.

For `CC(=O)[C@H]1CC[C@H]2[C@@H]3CC[C@@H]4C[C@H](O)CC[C@]4(C)[C@H]3C[C@H](O)[C@]12C`, the Potentiation in test [1] was -2.58 nM/mg.

Turning to `CC(=O)C1CC[C@H]2[C@@H]3CC[C@H]4CC(=O)CC[C@]4(C)[C@H]3CC[C@]12C` (some centres undefined), the Potentiation in test [1] is 2.63 nM/mg. The Total tritium in test [2] came out at 40.6%.

As for `CC(=O)[C@H]1CC[C@H]2[C@@H]3CC[C@H]4C[C@H](O)CC[C@]4(C)[C@H]3CC[C@]12C` [BREXANOLONE], the Potentiation in test [1] came to 10.9 nM/mg. Besides, in test [2], the Total tritium turned out to be 50.4%. Further, the results for the Recovery in test [3] and in test [4] were 342000 dpm ml-1 and 176000 dpm ml-1, respectively.
